Fewer inactive variants are shown than the library holds.
B1: tRNA (parent)
chain: GUUCCGUUGGCGUAAUGGUAACGCGUCUCCCUCCUAAGGAGAAGACUGCGGGUUCGAGUCCCGUACGGAACG

Variants of: B1
Assay: yeast fitness relative to wild type (ratio to wild type); higher = fitter; tRNA-Arg(CCU), competitive growth, 37 C, YPD
Outline: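 Start and end populations of a pooled competition were compared by 100-nucleotide paired-end sequencing of gene amplicons. The Saccharomyces cerevisiae strains carried tRNA-Arg(CCU) gene variants at the native genomic locus, synthesised with a 3% per-site mutation rate at 69 sites, and competed in YPD at 37°C for 24 hours in six parallel replicates. Darwinian fitness relative to wild type was based on the change in genotype frequencies. Genotypes required ≥ 100 starting reads, and estimates < 0.5 were set to 0.5.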

| Variant | yeast fitness |
| --- | --- |
| GUUCCAUUGGGGUAAUGGUAAGGCGUCUCCCUCCUAAGGAGAAGACUGCGGGUACGAGUCCCGUACGGAACG [G6A C11G C22G U54A] | ≤ 0.5 |
| GUUCCGUUGGCGUAUUGGUAACGCGUCUCCCCCCUAAGGAGAAGACUGCGGCUUCGAGUCCCGUACGGAACG [A15U U32C G52C] | 0.539 |
| GUUCCGUUGGCGUAAUGGUAACGCGUCUCCCUCCUAAGCAGAACACUGCGGCUUCAAGUCCCGUACGGAACG [G39C G44C G52C G56A] | ≤ 0.5 |
| GUUCCGUUGGCGUAAUGGUAACGCGUUUCCCUCAUAAGGAGAACACUGCGGGUUCGAGUCCAGUACGGAACG [C27U C34A G44C C62A] | 0.539 |
| GUUCCGUUGGCGUAAUGGUAACGCGUCUCCCUCCUAAGGAGAAGACUGCGGGUUCGAGUCCCGUACAGGACG [G67A A69G] | 0.974 |
| GUUCCGUUGGCGUAAUGGUAACGAGUCUCCCUCCUGGGGAGAAGACUGCGGGUUCGAGUCCCGUACGGCACG [C24A A36G A37G A69C] | ≤ 0.5 |
| GUUCCGUUGGCGUAAUGGUAACGCGUCUGCCUCCUAAGGACAAGACUGCGGGUUCGAGUCCCGUAGGAAACG [C29G G41C C66G G68A] | 0.587 |
| GUUCCGUUGGCGUCAUGGUAGCGCGUCUACCUCUUAAGGAGAAGACUGCGGGUUCGAGUCCCGUACGGUACG [A14C A21G C29A C34U A69U] | 0.638 |
| GUUGCGUUGGCGUAAUGGUAACGCGUCUCCCUCCUAAGGUGAAGACUGCGGGUUCGAGUCCCGUAUGGAACG [C4G A40U C66U] | 0.571 |
| GUUCCGUUGGCGUAAUGGUAACGCGUCUCCCUCCUAAGGAGAGGUCUGCGGGUUCGAGUCCCGUACGGUACG [A43G A45U A69U] | 0.771 |
| GUUGCGUUGGCGUAAUGGUAACGCGUCUCCCUCCUAAGGAGAAGACUGCGGGUUAGAGUACCGUACGGAACG [C4G C55A C60A] | ≤ 0.5 |
| GUUCCAUUGGCGUAAUGGUAACGCGUCUCCCUCAUAAGGAGAAGACUGCGGGUUCGACUCCCGUCCGGCACG [G6A C34A G58C A65C A69C] | ≤ 0.5 |
| GUUCCGUUGGUGUAAUGGUAACGCGUCUCCCUGCUAAGGAGAAGAAUGCGGGUUCGAGUCACGUACGGAACG [C11U C33G C46A C61A] | ≤ 0.5 |
| GUCCCGUUGGCGUAAUGGUAACGCGUCUGGCUCCUACGAAGAAGACUGCGGGUUCGAGUCCCGUACGGAACG [U3C C29G C30G A37C G39A] | ≤ 0.5 |
| GUUCCGUUGGCGUAAUGGUAUCGAGUCUCCCUCCUAUGGAGAAGACUCCGGGUUCGAGUCCCGUACGGAACG [A21U C24A A37U G48C] | 0.534 |
| GUUCCGUUGGCGUAAUGGUAACGCGUCUGCCUCCUAAGGAGAAGCCUGCGGGUUCGAGUCCCGUACGGAGCG [C29G A45C A70G] | 0.573 |
| GUUCCGUUGGGGUAAUGGUAACGCGUCUCCCUCCUAAGGAGAAGACUGCGGGUUCGAGUCCCGUACGGAUCG [C11G A70U] | 0.655 |
| GUUACGUUGGCGUAAUGGUAACGCGUCUCCCUUCUAAGGAGAAGACUGCGGGUUCGAGUGCCGUACGGAACG [C4A C33U C60G] | 0.601 |
| GUUCCGUUGGCGUAAUGGUAACGCGUCUCCCUCCUAAGGAGAAGACUGCGGGCUCGAGUUCCGUACGGCACG [U53C C60U A69C] | 0.57 |

| Variant | yeast fitness |
| --- | --- |
| GUUCUGUUGGCGUAAUGGUGACGCGUCUCCCUCCUAAGGAGAAGAGUGGGGGUUCGAGUCCCGUACGGAACG [C5U A20G C46G C49G] | ≤ 0.5 |
| GUUCCGUUGGUGUAAUGGUAACGCGUCUUCCUCCUAAGGAGAAGACCGCGGGUUCGAGUCCCGUACAGAUCG [C11U C29U U47C G67A A70U] | ≤ 0.5 |
| GUUCCGUUGGCGUUAUGGUAACGCGUCUCCCUCCUUAGGAGAAGACUGCGGGUUCGAGUCCCGUACGGAACG [A14U A36U] | 0.531 |
| GUUCCGUUGGCGUAAUGGUAAUGCGUCUCCCUCCUAAGGAGAAGACUGCGGGUUCGAGUCCAGUACGGAACG [C22U C62A] | 0.856 |
| GUCCCGUUGGCGCAAUGGUAACGCGUCUCCCUCCUAAGGAGAAGACUGCGCGUUCGAGUCCCGUACGGAACG [U3C U13C G51C] | ≤ 0.5 |
| GUGCCGUUGGCGUAAUGGUAACGCGUCUCGCUCCUAAGGGGAAGACUGCGGGUUCGAGUCCCGUACGGAACG [U3G C30G A40G] | 0.836 |
| GUUCCGUUGGCGUAAUGGUAACGCGUCUCCCUCCUUAGGAGAAGACUGCGGGUUCAAGUCCCGUAUGGAACG [A36U G56A C66U] | ≤ 0.5 |
| GUUCCGUUGGCGUAAUGGUAAAGCGUCUCCCUCCUAAGGAGAGGACUGCGGGUUCGAGUCCCUAACGGAACG [C22A A43G G63U U64A] | ≤ 0.5 |
| GUUUCGUUGGCGUAAUGGUAACGCGUCUCCCUCCUAAGGAGAAGACUGCGGGUUCGAAUCCCGUACGGAACG [C4U G58A] | 0.838 |
| GUUCCGAUGGCGUAAUGGUAUCGCGUCUCCCUCCUAAGGAGGAGACUGCGGGUUUGAGUCCCGUACGGACCG [U7A A21U A42G C55U A70C] | ≤ 0.5 |
| GUUCCGUUGGCGUAAUGGUAACGCGUAUCCCUCCUAAGGAGAAGACUGCGGGUUCGAGCCCAGUACGGAACG [C27A U59C C62A] | ≤ 0.5 |
| GUUCCGUUGGCGUAAUGGUAACGCGUCUCCCUCCUAAGGAGAAGACUGCGGGUUCGACUCCGGUACGGAUCG [G58C C62G A70U] | 0.616 |
| GUUUCGUUGGCGUAAUGGUAACGCGUCUCCCUCCUAUGGAGAAGACUGCGGGUUCGAGUCCCGUACGGACCG [C4U A37U A70C] | 0.676 |
| GUUCCGUUGGCGUAAUGGUAACGCGUCUCCCUUCUAAGGAGAAGACUGGGGGUUCGAGUCCCGUCCGGAACG [C33U C49G A65C] | 0.504 |
| GUUUCGUUGGCGUUAUGGUAACGCGUCUCCCUCCUAAGGAGAUGACUGCGGGUUCGAGUCCCGUACGAAACG [C4U A14U A43U G68A] | ≤ 0.5 |
| GUUCCGUUGGCGUAAUGGAAACGCGUCUCCCUCCUAAGGAGAAGACGGCAGGUUCGAGUCCCGUACGGAACG [U19A U47G G50A] | 0.55 |
| GCUCCGUUGGCGUAAUGCUAACGCCUCUCACUCCUAAGGAGAAGACUGCGGGUUCGAGUCCCCUACGGAACG [U2C G18C G25C C30A G63C] | ≤ 0.5 |
| GUUCCGUUAGCGUAAUGGUAACGCGUCUACCUCAUAAGGAGAAGACUGCGGGUUCGAGUCCCGUACCGAACG [G9A C29A C34A G67C] | ≤ 0.5 |
